Assay outcomes deposited in PubChem by several laboratories.
TWEAK-Fn14 inh: TWEAK-Fn14 signaling inhibition; inhibition, % at 10 µM; 360,000 compounds, 2% hits; TWEAK-stimulated Fn14 reporter cells, luciferase luminescence, 8 h; AID 1159606; in the data active means inhibition above about 50%
Xi reactivation: reactivates the inactive X chromosome in mouse fibroblasts; activation, % at 7.58 µM; XiGFP mouse fibroblasts, % GFP-positive cells imaging, 3 d; cells co-treated with 5-aza-dC sensitizer; scaled so ellipticine positive control = 100%; AID 743238; 360,000 compounds, 0.055% hits;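 active means mean normalized replicate activation at least 10% and every replicate at or above 10%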
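System: SV40-immortalized XiGFP fibroblast cells, line 68-5-11 / Incubation: 3-day compound exposure, then 15 min fixation at room temperature / Compound: single concentration per compound, delivered by pin transfer / Buffer or medium: DMEM plus 5-aza-dC sensitizer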
CaV13 ICDI inh: Primary screen for inhibitors of IQ motif and Ca2+-dependent inactivation inhibitor domain binding in CACNA1D, Förster resonance energy transfer in living cells, …. HEK cells, CFP/YFP FRET ICDI-IQ, plate reader, 10 min; percent FRET-ratio fall versus neutral wells. inhibition, % at 12.3 µM. AID 743397. 340,000 compounds, 0.098% hits;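 active means mean replicate inhibition of at least 30% and at least 1% of replicates passing that level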
LGR2 inh: blocks bursicon-induced cAMP signaling via Drosophila LGR2. inhibition, % at 9.99 µM. 380,000 compounds, 0.35% hits. HEK293 LGR2, CRE-luciferase, bursicon-stimulated, 4 h;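 active means drop in luminescence signal, shown as inhibition above about 50% in the replicate tests, limit read from the data, passing the limit was not always enough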;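 further: agonist challenge used bursicon conditioned medium at about half maximal strength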
TROY signal inh: blocks TROY-dependent signaling in reporter cells; Q293 LMP1-TROYcd NF-kB luciferase reporter, 4 h; inhibition, % at 10 µM; 360,000 compounds, 0.98% hits;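 active means compounds whose plate-normalised and pattern-corrected inhibition of the luciferase reporter signal at the single screening dose is 50% or more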
Numbers stand for hits. Shown are actives, neighbours in structure and some others; about 2% of the full set was active somewhere.

Screening COc1ccc2nc(NC(=O)Nc3ccccc3)sc2c1 returned TWEAK-Fn14 inh inactive, Xi reactivation inactive, CaV13 ICDI inh inactive, LGR2 inh inactive and TROY signal inh inactive.
Screening COc1ccccc1OCc1cc(-c2ccccc2)no1 returned TWEAK-Fn14 inh inactive, Xi reactivation inactive, CaV13 ICDI inh inactive, LGR2 inh inactive and TROY signal inh inactive.
CCc1ccc(C2=NN(CCC(=O)NC(C)c3ccc4c(c3)OCCO4)C(=O)CC2)cc1 (configuration not stated) was read as TWEAK-Fn14 inh inactive, CaV13 ICDI inh inactive, LGR2 inh inactive and TROY signal inh inactive.
CN1OC[C@@H]2CN(C(=O)C(C)(C)C)[C@H](c3cccc(Br)c3)C[C@@H]21 was read as TWEAK-Fn14 inh 60.5, Xi reactivation inactive, CaV13 ICDI inh inactive, LGR2 inh inactive and TROY signal inh 64.2.
Screening C[C@@H]1CN([C@@H](C)CO)C(=O)c2cccc(NS(=O)(=O)c3ccc(F)cc3)c2O[C@H]1CN(C)S(=O)(=O)c1cn(C)cn1 returned Xi reactivation inactive and LGR2 inh inactive.
For Cc1cccc(S(=O)(=O)N2C[C@H](O)COC[C@H]3O[C@H](CC(=O)N4CCN(C)CC4)CC[C@@H]32)c1 the results were Xi reactivation inactive and LGR2 inh inactive.
For COc1cc(SC)ccc1C(=O)Nc1ccc(Br)cn1 the results were TWEAK-Fn14 inh 97.4, Xi reactivation inactive, CaV13 ICDI inh inactive and TROY signal inh 84.0.
CCNc1ccccc(C(=O)/C=C/c2ccc3c(c2)OCO3)c1=O was read as TWEAK-Fn14 inh inactive and TROY signal inh inactive.
CCC(=O)N1C[C@H](O)COC[C@@H]2O[C@H](CC(=O)N3CCCCC3)CC[C@H]21 was read as Xi reactivation inactive and LGR2 inh inactive.
CN1CCN(/N=C/c2ccc(N(c3ccccc3)c3ccccc3)cc2)CC1 was read as TWEAK-Fn14 inh inactive, Xi reactivation inactive, CaV13 ICDI inh inactive, LGR2 inh 78 and TROY signal inh 64.
Screening CC(=O)Oc1cccc(Nc2ncnc3ccccc23)c1 returned TWEAK-Fn14 inh inactive, Xi reactivation inactive, CaV13 ICDI inh inactive, LGR2 inh inactive and TROY signal inh inactive.
COc1ccc(CCC(=O)Nc2cccc(S(=O)(=O)N3CCCCCC3)c2)cc1OC was read as TWEAK-Fn14 inh inactive, Xi reactivation inactive, CaV13 ICDI inh inactive, LGR2 inh inactive and TROY signal inh inactive.
For COc1cccc(NC(=O)N2CC(=O)N3[C@H](CO)[C@@H](c4ccc(C5=CCCC5)cc4)[C@H]3C2)c1 the results were Xi reactivation inactive and LGR2 inh inactive.
FC(F)(F)c1ccc(N2CCN(c3cc(-c4ccccc4)nc4ncnn34)CC2)nc1 was read as TWEAK-Fn14 inh 79.8, CaV13 ICDI inh inactive and TROY signal inh 66.7.
CN(Cc1ccccc1)C(=O)NC1CCCCC1 was read as TWEAK-Fn14 inh inactive, CaV13 ICDI inh inactive and TROY signal inh inactive.
For O=C(Nc1ccc([N+](=O)[O-])cc1)Nc1nc(-c2ccc(Cl)s2)cs1 the results were TWEAK-Fn14 inh 67.1, Xi reactivation inactive, CaV13 ICDI inh inactive, LGR2 inh inactive and TROY signal inh 54.2.
Screening Cc1ccc2nc(-c3cc(N)cc(N)c3)oc2c1 returned TWEAK-Fn14 inh 62, CaV13 ICDI inh inactive and TROY signal inh 60.
C[C@@H]1CCCCO[C@@H](CN(C)S(C)(=O)=O)[C@H](C)CN([C@H](C)CO)C(=O)c2cc(NS(=O)(=O)c3cn(C)cn3)ccc2O1 was read as Xi reactivation inactive and LGR2 inh inactive.
`CC(=O)c1ccc(Nc2cc(C)nc3ccc(C)cc23)cc1` gave TWEAK-Fn14 inh inactive, Xi reactivation inactive, CaV13 ICDI inh inactive, LGR2 inh 62 and TROY signal inh inactive.
`C=CS(=O)(=O)N(Cc1ccccc1Br)[C@H](CO)Cc1ccccc1` gave TWEAK-Fn14 inh 51, Xi reactivation inactive, CaV13 ICDI inh inactive, LGR2 inh inactive and TROY signal inh inactive.
Screening COc1ccc(Cl)cc1Nc1nnc(-c2ccncc2)s1 returned TWEAK-Fn14 inh inactive, Xi reactivation inactive, CaV13 ICDI inh inactive, LGR2 inh inactive and TROY signal inh inactive.
Cc1ccc(Oc2cc([N+](=O)[O-])cc3c2C(=O)Nc2ccccc2O3)cc1 was read as TWEAK-Fn14 inh 56.1, Xi reactivation inactive, CaV13 ICDI inh inactive, LGR2 inh inactive and TROY signal inh inactive.
`O=C(NCCc1ccc(Cl)cc1)c1ccc(S(=O)(=O)N2CCCC2)cc1` gave TWEAK-Fn14 inh inactive, Xi reactivation inactive, CaV13 ICDI inh inactive, LGR2 inh inactive and TROY signal inh inactive.
Screening COc1ccc2c3c([nH]c2c1)[C@@H](CO)N(C)CC31CCN(C(=O)c2cccnc2)CC1 returned Xi reactivation inactive and LGR2 inh inactive.
Screening Cn1c(N)c(C(=O)COC(=O)c2ccccc2C(=O)c2ccc(Cl)c([N+](=O)[O-])c2)c(=O)n(C)c1=O returned TWEAK-Fn14 inh 88 and TROY signal inh 65.
Screening CC(=O)N1CCC(C(=O)Nc2ccccc2)(N(Cc2ccccc2)C(=O)c2cccnc2)CC1 returned TWEAK-Fn14 inh inactive, CaV13 ICDI inh inactive and TROY signal inh 50.5.
CCCN(C)C[C@H]1OCCCC[C@@H](C)Oc2ccc(NC(=O)Nc3ccccc3)cc2C(=O)N([C@H](C)CO)C[C@@H]1C was read as Xi reactivation inactive and LGR2 inh inactive.
CCCCCCc1cc2cc(S(=O)(=O)c3ccc(Cl)cc3)c(=O)oc2cc1O was read as TWEAK-Fn14 inh inactive, Xi reactivation inactive, LGR2 inh inactive and TROY signal inh 53.
Cc1ccc(N=Cc2ccc[nH]2)c(O)c1 was read as TWEAK-Fn14 inh inactive, CaV13 ICDI inh inactive and TROY signal inh 76.
For C[C@H](CO)N1C[C@H](C)[C@H](CN(C)Cc2ccncc2)Oc2cc(Br)ccc2S1(=O)=O the results were Xi reactivation inactive.
Screening CCCCCc1ccc(OCCCC[n+]2ccc(C)cc2)c(CCCCC)c1 returned TWEAK-Fn14 inh 68, Xi reactivation inactive, CaV13 ICDI inh inactive, LGR2 inh 54 and TROY signal inh 50.
Screening Cc1cc(C)n(S(=O)(=O)c2ccc(F)cc2)n1 returned TWEAK-Fn14 inh 73, Xi reactivation inactive, CaV13 ICDI inh inactive, LGR2 inh inactive and TROY signal inh inactive.
